In PMC3523546 (Journal of Medicinal Chemistry, 2012):
Square brackets hold non-standard residues; d marks the D form. Peptide text beside a SMILES is read from it. * marks the point of attachment. FITC = O=C1OC2(c3ccc(O)cc3Oc3cc(O)ccc32)c2ccc(NC(=S)*)cc21; βAla = NCCC(=O)O

How the values were obtained:
LNCaP cells [1] = test: MTT proliferation assay, LNCaP; format: cell-based; details: 72 h
In short: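 LNCaP cells seeded at 2500 per well on poly-lysine-coated plates in RPMI 1640 with 10% FBS. Medium changed after 24 h, then peptide exposure for 72 h. MTT (1 mg/mL final) incubated 4 h; formazan dissolved in 2-propanol–HCl. Signal normalised to vehicle-treated cells (water, 0.1% DMSO).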

DU145 cells [2] = test: MTT proliferation assay, DU145; format: cell-based; details: 72 h
In short: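 DU145 cells seeded at 1500 per well in RPMI 1640 with 5% FBS. After 24 h, medium changed and peptide added for 72 h. MTT added (1 mg/mL final) for 4 h, then formazan dissolved in 2-propanol–HCl. Metabolic activity normalised to vehicle (bidistilled water, 0.1% DMSO). IC50 from curve fitting; tabulated IC50 are means of five independent experiments.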

amino-peptidases = test: Stability of the peptide to amino-peptidases; format: in vitro ADME; details: N-terminal Leu replaced by DLeu, versus ML-peptide; unpublished data
LNCaP cells [3] = test: Cell cycle analysis; format: cell-based; details: 200 μM, 96 h
In short: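 LNCaP cells (4 × 10^5 per 10 cm dish) grown 24 h untreated, then given vehicle (0.1% DMSO) or 100 or 200 μM peptide in 10% FBS medium for 96 h, with medium changed every 24 h. Cells trypsinised, fixed in ice-cold ethanol (30 min, room temperature), and stained with propidium iodide plus RNaseA in HEPES pH 7.2 buffer. Flow cytometry: ≥10000 gated singlets. Phase percentages taken from living cells. Three experiments in duplicate; unpaired two-tailed t test.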

DU145 cells [4] = test: Cellular uptake of FITC peptides by FACS; format: cell-based; details: for geometric mean of the distribution (GeoMean), range over both wash conditions: DU145, 10 μM FITC peptide, 1 h, FACS
In short: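 DU145 cells (4 × 10^5) incubated 1 h in serum-free RPMI with 10 μM FITC-labelled peptide, then pelleted. Pellets washed twice with 0.05% trypsin, 5 min at 37 °C, to strip membrane-bound label. Propidium iodide (10 μg/mL, 2 min) excluded membrane-damaged cells. At least 10000 events acquired per sample, excluding clumps and debris. Uptake reported as geometric mean fluorescence.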

[5] = biological target: T1, P6 Lys hexapeptide inhibitor; test: enzyme inhibition assay
T1 chain: KLRVKR

[6] = biological target: T2, P6 Leu hexapeptide inhibitor; test: enzyme inhibition assay
T2 chain: LLRVKR

[7] = biological target: T3, P6 Arg hexapeptide inhibitor; test: enzyme inhibition assay
T3 chain: RLRVKR

PC7 prodomain prodomain = biological target: T4, PC7 prodomain prodomain (Homo sapiens, UniProt Q16549); test: enzyme inhibition assay
T4 chain: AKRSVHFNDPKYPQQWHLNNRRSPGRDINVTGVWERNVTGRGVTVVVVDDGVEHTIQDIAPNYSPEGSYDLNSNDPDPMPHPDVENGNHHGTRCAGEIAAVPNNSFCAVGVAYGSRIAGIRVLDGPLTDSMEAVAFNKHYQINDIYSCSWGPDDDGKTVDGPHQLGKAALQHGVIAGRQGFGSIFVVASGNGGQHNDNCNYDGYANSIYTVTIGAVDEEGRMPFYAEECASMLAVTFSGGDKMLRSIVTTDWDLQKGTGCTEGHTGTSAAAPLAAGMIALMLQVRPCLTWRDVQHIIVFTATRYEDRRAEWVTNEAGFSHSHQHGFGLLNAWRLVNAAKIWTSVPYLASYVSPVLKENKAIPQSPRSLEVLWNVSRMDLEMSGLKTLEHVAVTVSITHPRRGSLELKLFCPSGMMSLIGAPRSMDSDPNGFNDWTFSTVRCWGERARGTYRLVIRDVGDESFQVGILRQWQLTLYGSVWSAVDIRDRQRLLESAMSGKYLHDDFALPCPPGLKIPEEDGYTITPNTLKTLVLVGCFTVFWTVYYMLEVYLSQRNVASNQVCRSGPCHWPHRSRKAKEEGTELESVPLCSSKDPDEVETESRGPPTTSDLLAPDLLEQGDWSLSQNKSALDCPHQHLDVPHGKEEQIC

## CC(=O)N[C@@H](CC(C)C)C(=O)N[C@@H](CC(C)C)C(=O)N[C@@H](CC(C)C)C(=O)N[C@@H](CC(C)C)C(=O)N[C@@H](CCCNC(=N)N)C(=O)N[C@H](C(=O)N[C@@H](CCCCN)C(=O)N[C@H](CCCNC(=N)N)C(N)=O)C(C)C [Ac-LLLLRVK[DArg]-NH2] (Ac-LLLLRVK[dR]-NH2)
LNCaP cells [1]
  inhibition of proliferation: poor proliferation inhibitor
DU145 cells [2]
  inhibition of proliferation: poor proliferation inhibitor

## CC(=O)N[C@H](CC(C)C)C(=O)N[C@@H](CC(C)C)C(=O)N[C@@H](CC(C)C)C(=O)N[C@@H](CC(C)C)C(=O)N[C@@H](CCCNC(=N)N)C(=O)N[C@H](C(=O)N[C@@H](CCCCN)C(=O)N[C@@H](CCCNC(=N)N)C(N)=O)C(C)C [Ac-[DLeu]LLLRVKR-NH2]
amino-peptidases
  stability of the peptide to amino-peptidases: improved stability
LNCaP cells [3]
  increase in the G0/G1 population: 10%

## CC(=O)N[C@@H](CCCNC(=N)N)C(=O)N[C@@H](C)C(=O)N[C@@H](CCCNC(=N)N)C(=O)N[C@@H](CCCNC(=N)N)C(=O)N[C@@H](CCCNC(=N)N)C(=O)N[C@@H](CCCCN)C(=O)N[C@@H](CCCCN)C(=O)N[C@@H](CCCNC(=N)N)C(=O)N[C@H](C(N)=O)[C@@H](C)O [reference compound]
LNCaP cells [1]
  inhibition of proliferation: no antiproliferative effects
DU145 cells [2]
  inhibition of proliferation: no antiproliferative effects

## FITC-C8-LLLLRVKR-NH2 ({FITC-C8}-LLLLRVKR-NH2)
DU145 cells [4]
  geometric mean of the distribution (GeoMean), range over both wash conditions: 260.08–261.95
DU145 cells [4]; DU145, FACS
  GeoMean compared to the control FITC-β-Ala-ML-peptide: 5 fold

## FITC-[β-Ala]-LLLLRVKR-NH2 ({FITC-βAla}-LLLLRVKR-NH2)
DU145 cells [4]
  geometric mean of the distribution (GeoMean), range over both wash conditions: 48.90–52.82

B1: PACE4 (protein)
chain: QVRSDPQALYFNDPIWSNMWYLHCGDKNSRCRSEMNVQAAWKRGYTGKNVVVTILDDGIERNHPDLAPNYDSYASYDVNGNDYDPSPRYDASNENKHGTRCAGEVAASANNSYCIVGIAYNAKIGGIRMLDGDVTDVVEAKSLGIRPNYIDIYSASWGPDDDGKTVDGPGRLAKQAFEYGIKKGRQGLGSIFVWASGNGGREGDYCSCDGYTNSIYTISVSSATENGYKPWYLEECASTLATTYSSGAFYERKIVTTDLRQRCTDGHTGTSVSAPMVAGIIALALEANSQLTWRDVQHLLVKTSRPAHLKASDWKVNGAGHKVSHFYGFGLVDAEALVVEAKKWTAVPSQHMCVAASDKRPRSIPLVQVLRTTALTSACAEHSDQRVVYLEHVVVRTSISHPRRGDLQIYLVSPSGTKSQLLAKRLLDLSNEGFTNWEFMTVHCWGEKAEGQWTLEIQDLPSQVRNPEKQGKLKEWSLILYGTAEHPYHTFSAHQSRSRMLELSAPELEPPKAALSPSQVEVPEDEEDYTAQSTPGSANILQTSVCHPECGDKGCDGPNADQCLNCVHFSLGSVKTSRKCVSVCPLGYFGDTAARRCRRCHKGCETCSSRAATQCLSCRRGFYHHQEMNTCVTLCPAGFYADESQKNCLKCHPSCKKCVDEPEKCTVCKEGFSLARGSCIPDCEPGTYFDSELIRCGECHHTCGTCVGPGREECIHCAKNFHFHDWKCVPACGEGFYPEEMPGLPHKVCRRCDENCLSCAGSSRNCSRCKTGFTQLGTSCITNHTCSNADETFCEMVKSNRLCERKLFIQFCCRTCLLAG
[5]
  Ki: 37 nM
[6]
  Ki: 49 nM
[7]
  Ki: 40 nM
PC7 prodomain prodomain
  Ki: 0.34 nM
